Rows were chosen to be rich in hits. Some 3% of all compounds tested hit in one or more screens of this group.
Lipid droplet: inhibitors of hepatocyte lipid droplet formation, primary screen, imaging, high-throughput imaging, BODIPY stain. AML12 mouse hepatocytes, oleate lipid droplets. inhibition, % at 6.5 µM. 0.4% of 240,000 active. AID 1656, 2009;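 active means lipid droplet intensity inhibited by at least 50%, with more than 500 cells counted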
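Assay system: AML12 mouse liver cells | Compound dosing: One dose, 6.5 µM compound | Read-out basis: Droplet intensity reduction, % inhibition | Measured by: Fluorescence imaging, 20x objective, two fields per well | Schedule: Overnight treatment with compound plus oleate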
GASC-1 inh: inhibitors of GASC-1 histone demethylase, primary screen, biochemical, fluorescence, DELFIA europium. Lysine-specific demethylase 4C (Homo sapiens), Q9H3R0. GST-JMJD2C(1-420) H3K9me3 demethylation. inhibition, % at 2.35 µM. 0.069% of 330,000 active;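 active means more than half of a compound's replicate wells show inhibition beyond 50%, single wells judged on their own value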;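 further: signal counts dimethyl H3K9 product captured on neutravidin plate; 0% = median of DMSO wells and 100% = 0.3 times that DMSO median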
aDG glyco up: activators of alpha-DG glycosylation, primary screen, uHTS, Pro5-aDG cells, AlphaScreen; 0.22% of 360,000 active; AID 624168, 2012; alpha-DG glycosylation AlphaScreen (IIH6); 0% Pro5, 100% B10-LARGE cell signal; activation, % at 10 µM;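 active means activation of at least 8% versus controls, or a plate z-score of at least 8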;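 further: Pro5 are CHO cells carrying HIG-tagged alpha-DG that lacks glycosylation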
GC-A act: GC-A stimulated cGMP production enhancers – HEK293 GC-A cells, cGMP TR-FRET, EC30 ANP, primary screen; Atrial natriuretic peptide receptor 1 (Homo sapiens), P16066; AID 1671463, 2021; activation, % at 10 µM; 0.14% of 370,000 active; 0% at EC30 ANP, 100% saturating ANP; in the data active means activation above about 40%
NPR2 activator: human GC-B receptor activators, primary screen, HEK293 GC-B cells, cGMP TR-FRET, EC30 CNP | Atrial natriuretic peptide receptor 2 (Homo sapiens), P20594 | 0% at EC30 CNP, 100% saturating CNP | activation, % at 10 µM | 0.11% of 370,000 active;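 active means activation at 10 µM reaching about 35% in either raw or pattern-adjusted values, limit read from the data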
Target sequence (P20594 whole entry, looked up): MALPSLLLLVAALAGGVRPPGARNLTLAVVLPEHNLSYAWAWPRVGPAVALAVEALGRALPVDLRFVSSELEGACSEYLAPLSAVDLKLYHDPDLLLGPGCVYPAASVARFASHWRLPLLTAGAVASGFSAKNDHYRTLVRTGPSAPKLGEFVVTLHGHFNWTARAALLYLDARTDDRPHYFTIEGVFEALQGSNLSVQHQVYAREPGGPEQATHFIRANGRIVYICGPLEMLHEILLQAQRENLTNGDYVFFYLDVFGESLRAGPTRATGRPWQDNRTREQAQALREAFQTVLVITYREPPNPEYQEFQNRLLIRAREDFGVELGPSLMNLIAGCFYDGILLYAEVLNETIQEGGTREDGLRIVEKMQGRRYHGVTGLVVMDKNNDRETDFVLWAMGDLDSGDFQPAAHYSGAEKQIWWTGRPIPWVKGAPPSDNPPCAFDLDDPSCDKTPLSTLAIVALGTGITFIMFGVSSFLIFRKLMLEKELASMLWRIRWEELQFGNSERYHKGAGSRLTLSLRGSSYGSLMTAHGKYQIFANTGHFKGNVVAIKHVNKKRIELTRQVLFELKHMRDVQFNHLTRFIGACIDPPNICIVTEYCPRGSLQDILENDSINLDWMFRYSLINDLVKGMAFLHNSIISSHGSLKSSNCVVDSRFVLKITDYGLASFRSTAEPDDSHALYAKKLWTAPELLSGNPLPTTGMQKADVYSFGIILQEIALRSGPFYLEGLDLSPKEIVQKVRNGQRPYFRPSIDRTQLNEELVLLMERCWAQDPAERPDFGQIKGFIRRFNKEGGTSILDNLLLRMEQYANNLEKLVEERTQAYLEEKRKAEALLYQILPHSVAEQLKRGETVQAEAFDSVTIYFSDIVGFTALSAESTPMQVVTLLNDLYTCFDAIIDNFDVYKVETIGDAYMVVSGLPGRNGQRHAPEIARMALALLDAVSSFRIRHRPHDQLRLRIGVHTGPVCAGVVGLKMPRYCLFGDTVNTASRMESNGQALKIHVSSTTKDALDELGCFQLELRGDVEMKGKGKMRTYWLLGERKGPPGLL
NR3A LBD binder: binders of NR3A ligand-binding domain, primary screen, biophysical, differential scanning fluorimetry, uHTS; 2.5% of 340,000 active; NR3A LBD differential scanning fluorimetry, Tm shift; 0% = protein alone, 100% = glycine-bound protein; AID 1259313, 2017; Tm shift relative to glycine control, % at 25 µM;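 active means melting temperature shift of at least 10% of the positive control shift, at one fixed dose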
* = called active by the depositor.

Cc1nc2ccc(NC(=O)COc3ccccc3C)cc2s1 was read as Lipid droplet 3, GASC-1 inh 65*, aDG glyco up 0, GC-A act 4, NPR2 activator 0 and NR3A LBD binder 32*.
CCN(CCNC(=O)[C@H]1C=C(OC)C(=O)C[C@H](c2ccccc2)[C@H]1C)C(C)=O was read as GC-A act 0 and NPR2 activator 5.
For Cc1cccc(NS(=O)(=O)c2nnc(NC(=O)c3ccc(Cl)cc3)s2)c1 the results were Lipid droplet 0, GASC-1 inh 0, aDG glyco up 0, GC-A act 4, NPR2 activator 7 and NR3A LBD binder -2.
Cc1ccc(CN2C(=O)C(=O)N(CC(N)=O)C2=O)cc1 was read as Lipid droplet -1, GASC-1 inh -3, aDG glyco up 0, GC-A act 1, NPR2 activator 3 and NR3A LBD binder -2.
For COc1ccccc1C(=O)Nc1ccc2nc(SCC(=O)N(C)C)sc2c1 the results were Lipid droplet 4, GASC-1 inh 7, aDG glyco up 0, GC-A act 0, NPR2 activator 0 and NR3A LBD binder 2.
Screening COC(=O)[C@]12C[C@H](CC(=O)N3CCN(C(=O)C4CC4)CC3)C(=O)N(Cc3cccc4ccccc34)C1=C[C@H](C1CCCC1)O[C@@H]2C returned GC-A act -4 and NPR2 activator -7.
For Cc1ccc(-c2cc(-c3ccc(C)cc3O)[nH]n2)cc1 the results were Lipid droplet 0, GASC-1 inh -8, aDG glyco up 0, GC-A act 8, NPR2 activator -10 and NR3A LBD binder 3.
COc1ccc(CN2C(=O)[C@@H]3Cc4c([nH]c5ccccc45)C(C)(C)N3C2=O)cc1 was read as GASC-1 inh 14, aDG glyco up 0, GC-A act 17, NPR2 activator 23 and NR3A LBD binder 12*.
`COCCN(C(=O)Nc1ccccc1OC)c1nc2ccccc2s1` gave Lipid droplet -1, GASC-1 inh -5, aDG glyco up 0, GC-A act -3, NPR2 activator 0 and NR3A LBD binder -6.
For COc1ccc2[nH]c(C)c(CCNC(=S)Nc3ccc(F)cc3)c2c1 the results were Lipid droplet -8, GASC-1 inh -7, aDG glyco up 0, GC-A act -2, NPR2 activator -10 and NR3A LBD binder 12*.
Screening Nc1ccc(-c2cc3ccccc3oc2=O)cc1 returned Lipid droplet 0, GASC-1 inh 4, aDG glyco up 0, GC-A act 8, NPR2 activator -2 and NR3A LBD binder 1.
For CCOC(=O)c1cc(-c2ccccc2)n(CCC(=O)O)c1C the results were Lipid droplet 2, GASC-1 inh 4, aDG glyco up 0, GC-A act 1, NPR2 activator -9 and NR3A LBD binder 1.
For CC1CCCC/C1=N\Nc1ccc(S(N)(=O)=O)cc1[N+](=O)[O-] (stereo unspecified) the results were Lipid droplet 8, GASC-1 inh 3, aDG glyco up 1, GC-A act 3, NPR2 activator -6 and NR3A LBD binder -6.
`Cc1nc(-c2ccccc2)sc1C(N)=O` gave Lipid droplet -4, GASC-1 inh -214, aDG glyco up 0, GC-A act 6, NPR2 activator 3 and NR3A LBD binder 19*.
For CCCc1c(C(=O)N/N=C/c2ccc(OCc3ccccc3)c(OC)c2)nnn1-c1nonc1N the results were Lipid droplet -29, GASC-1 inh 22, aDG glyco up 1, GC-A act 4, NPR2 activator 1 and NR3A LBD binder 12*.
`O=C(Nc1cccc(-c2csc(Nc3ccccc3)n2)c1)c1ccccc1` gave Lipid droplet 15, GASC-1 inh -3, aDG glyco up 0, GC-A act -3, NPR2 activator -2 and NR3A LBD binder 11*.
For CC1(C)Cc2c(sc(NC(=O)c3ccccc3)c2C(=O)O)CO1 the results were Lipid droplet -29, GASC-1 inh -7, aDG glyco up 0, GC-A act 5, NPR2 activator 8 and NR3A LBD binder 10*.
Screening C[C@H](CO)N1C[C@H](C)[C@@H](CN(C)C(=O)Nc2ccc(C(F)(F)F)cc2)Oc2ccc(NS(=O)(=O)c3ccccc3)cc2C1=O returned GASC-1 inh 12, aDG glyco up 0, GC-A act 3, NPR2 activator 82* and NR3A LBD binder -8.
For CCOc1ccc(-n2nc3ccc(NC(=O)c4ccc5c(c4)OCCO5)cc3n2)cc1 the results were Lipid droplet -15, GASC-1 inh 3, aDG glyco up 0, GC-A act 11, NPR2 activator 2 and NR3A LBD binder 19*.
Screening O=C(N/N=C/c1ccc(F)c(F)c1)c1cc2c(s1)-c1ccccc1CC2 returned Lipid droplet -1, GASC-1 inh -1, aDG glyco up 0, GC-A act 1, NPR2 activator 3 and NR3A LBD binder 27*.
`COc1ccc(NC(=O)c2cc(S(=O)(=O)NCC3COc4ccccc4O3)ccc2F)cc1` (stereo unspecified) gave Lipid droplet -3, GASC-1 inh -1, aDG glyco up 0, GC-A act 2, NPR2 activator 0 and NR3A LBD binder 3.
For CC(=O)Nc1ccc(NC(=O)c2ccccc2-n2cnnn2)cc1 the results were aDG glyco up 0, GC-A act 1, NPR2 activator 1 and NR3A LBD binder -1.
Screening COC(=O)c1cn[nH]c1NC(=S)Nc1ccc(Cl)c(Cl)c1 returned Lipid droplet 17, GASC-1 inh -3, aDG glyco up 0, GC-A act 10, NPR2 activator 4 and NR3A LBD binder 11*.
Screening CC(C)c1cccc(C(C)C)c1OC(=O)[C@H]1OC(C(C)(C)C)=C[C@@H]1c1ccccc1 returned GASC-1 inh -2, aDG glyco up 0, GC-A act 0, NPR2 activator 1 and NR3A LBD binder 16*.
C[C@@H](CO)NC(=O)c1[nH]cnc1C(=O)Nc1ccccc1 was read as GC-A act 0 and NPR2 activator 2.
Screening CC1=NN(c2cccc(Cl)c2)C(=O)C1 returned Lipid droplet -4, GASC-1 inh 4, aDG glyco up 0, GC-A act 4, NPR2 activator 7 and NR3A LBD binder 11*.
Screening O=C1C[C@@H](C(=O)Nc2ccc(Cl)cc2)[C@@H](c2ccccc2)O1 returned GC-A act 1 and NPR2 activator 8.
Cc1cc(C)cc(NC(=O)CCNS(=O)(=O)c2cc(Br)cnc2N)c1 was read as Lipid droplet -1, GASC-1 inh 3, aDG glyco up 0, GC-A act -4, NPR2 activator -1 and NR3A LBD binder 12*.

Screens (PubChem)
